Results from different studies.
Protocols differ between the studies behind these lines.
Target: Mitogen-activated protein kinase 14 (MAPK14, Homo sapiens, UniProt Q16539)

Structure (SMILES) | read-out | action | technique | tested at | measurement | result
C1=C/COCc2cc(ccc2OCCN2CCCC2)Nc2nccc(n2)-c2cccc(c2)COC/1 | cell-free assay | – | – | 0.1 µM | remaining signal | 89%
CN1CCN(C(=O)c2ccc(NC(=O)Nc3ccc(N(C)c4ccnc(Nc5ccc(CS(C)(=O)=O)cc5)n4)cc3)cc2)CC1 | binding | – | competition with immobilised ligand | 1 µM | remaining binding | 83%
CCCCC(=O)Nc1ccc(-c2ccc3ncn(CCC)c(=O)c3c2)cn1 | binding | – | competition with immobilised ligand | 0.5 µM | remaining binding | 88%
COc1ccc2oc(-c3ccc4nc(N)oc4c3)c/c(=N\c3ccccc3NC(=O)CCN)c2c1 | binding | – | – | 1 µM | remaining binding | 109%
COc1ccc2[nH]c3c4[nH]c5ccc(OC)cc5c4c4c(c3c2c1)C(=O)NC4=O | binding | – | competition with immobilised ligand | 1 µM | remaining binding | 87%
CC#CC(=O)N1CCC[C@H]1c1nc(-c2ccc(C(=O)Nc3ccccn3)cc2)c2c(N)nccn12 | enzyme activity | inhibitor | – | 1 µM | inhibition | 0%
N#Cc1ccc(NC(=O)Nc2ccccc2)cc1 | cell-free assay | – | competition with immobilised ligand | 25 µM | remaining binding | 79%
C=CC(=O)N1CCC([C@@H]2CCNc3c(C(N)=O)c(-c4ccc(Oc5ccccc5)cc4)nn32)CC1 | enzyme activity | inhibitor | – | 1 µM | inhibition | 1%
C#Cc1cnc(Nc2ccnc(CO)c2)nc1Nc1ccccc1S(C)(=O)=NC#N (stereo not drawn) | cell-free assay | – | – | 1 µM | remaining signal | 91%
